Where two headings read alike, the source gives them in different places.

Data set [1] is described as follows: Metabolic profiling of plasma and urine. The class given is in vivo, human. The note with it: pooled urine of two subjects, 600-mg dose group.
The subject of data set [2] is ETB receptors. The settings on record: isolated rat aortic and tracheal preparations; cited from earlier work.
Data set [3] deals with ETA receptors. The settings on record: isolated rat aortic and tracheal preparations; cited from earlier work.
A short description of data set [4]: Simulation of multiple-dose profiles using the single-dose data. The settings on record: once-a-day regimen, data not shown. Also on record: species or system human.
For data set [5] the following is noted: rats; cited from earlier work.
Data set [6] concerns ETA and ETB receptors. The note with it: cited from earlier work.
The test system of data set [7] is bile salts. The note with it: rats, ref Actelion Pharmaceuticals, data on file, cited from earlier work.
Data set [8] is classed as in vivo. The note with it: male, human, plasma, plasma macitentan. A digest of the protocol: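 Single fasted doses of 0.2–600 mg were given, 6 active subjects per group. EDTA plasma was spun 10 min at 1,500 g, 4°C, and stored at −20°C. Sampling ran to 48 h, or 144 h for the 300 and 600 mg groups. Parent and metabolite were quantified by validated LC-MS/MS (linear 1–2,000 ng/ml, LOQ 1.0 ng/ml). Cmax, tmax, AUC and t1/2 were derived non-compartmentally.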

The test system of data set [9] is total bile salts. In words: Serum total bile salts. The class given is in vivo, human. The method, boiled down:
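Venous blood was drawn predose and at 1, 2, 3 and 4 h in fasted subjects, with no later draws because of a meal. Tubes without anticoagulant stood 30 min at room temperature, were spun 10 min at 1,500 g, 4°C, and serum was kept at −20°C. An enzymatic assay was used (detection limit 1 μmol/l). AUC0–4h was derived non-compartmentally and compared with placebo by ANOVA (P < 0.05).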

Data set [10] has as its system healthy male subjects. Nature of the data set: Safety and tolerability. The class given is in vivo, human. The note with it: for Abdominal pain: number of subjects reporting adverse event / Back pain: number of subjects reporting adverse event / Flushing: number of subjects reporting adverse event / Headache: number of subjects reporting adverse event / Hepatic function abnormal: number of subjects reporting adverse event / Leukocytosis: number of subjects reporting adverse event / Nasopharyngitis: number of subjects reporting adverse event / Nausea: number of subjects reporting adverse event / Neck pain: number of subjects reporting adverse event / Rhinitis: number of subjects reporting adverse event / Vomiting: number of subjects reporting adverse event: n = 6. A digest of the protocol: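 Double-blind, randomised, placebo-controlled single-ascending-dose design in healthy males: new group of 8 per level (6 active, 2 placebo), doses 0.2–600 mg, fasted. Next dose given only after safety review. Confinement from about 12 h predose to 48 h postdose. Adverse events, vital signs, 12-lead ECG, clinical laboratory and physical examination recorded. Descriptive analysis with placebo subjects pooled.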

Data set [11] concerns human hepatic transporters. The note with it: preclinical models, cited from earlier work.
Data set [12] has as its system patients with treatment-resistant hypertension. The settings on record: cited from earlier work.

For orientation: half-life means how long it takes for the measured level to halve. On to `NS(=O)(=O)Nc1ncnc(OCCOc2ncc(Br)cn2)c1-c1ccc(Br)cc1` [ACT-132577], for which, in [1], the detection in urine result was “no macitentan and ACT-132577 could be detected”. Besides, the “fold less potent than macitentan in blocking ETB receptors” value in data set [2] was “up to 5 fold”. The “fold less potent than macitentan in blocking ETA receptors” value in [3] is given as “up to 5 fold”. For the same compound, the “predicted accumulation factor upon repeated dosing” value in [4] is given as 10. Moreover, in data set [5], the half-life is 8.5 h. Moreover, the “selectivity for ETA receptors over ETB receptors” value in data set [6] is approximately 16 fold. Moreover, in [6] (preclinical experiments), the “affinity for ETA and ETB receptors compared with macitentan” value is reported as “lower”. Further, the “potency as endothelin receptor antagonist compared with macitentan” value in data set [6] (receptor binding and functional assays) was “less potent”.
The term Tmax denotes the time from dosing to the highest level. For the compound `CCCNS(=O)(=O)Nc1ncnc(OCCOc2ncc(Br)cn2)c1-c1ccc(Br)cc1` [macitentan, N-[5-(4-Bromophenyl)-6-(2-(5-bromopyrimidin-2-yloxy)ethoxy)pyrimidin-4-yl]-N′-propylsulfamide], the “effect on circulating bile salts” value in data set [7] is reported as “does not increase circulating bile salts”. Moreover, the detection in urine result in data set [1] is “no macitentan and ACT-132577 could be detected”. For the same compound, the half-life in [8] (600 mg, apparent terminal half-life, two higher dose groups (300 and 600 mg)) is approximately 16 h. In data set [8] (tmax in most subjects, individual values), the Tmax fell in the range of 4 to 12 h. Besides, the “predicted accumulation factor upon repeated dosing” value in data set [4] is given as 1.7. In addition, in data set [5], the half-life was 2 h and the volume of distribution is 1 L/kg. Moreover, in data set [9] (single dose 0.2 mg macitentan, P < 0.05 compared with placebo), the “effect on serum total bile salts at the lowest dose” value is “small but statistically significant effect”. Also, the “effect on serum total bile salt concentrations” value in data set [9] (single doses of up to 600 mg, 4-h observation period) was “no dose-dependent effect”. Further, the “increased alanine aminotransferase, times the upper limit of normal” value in data set [10] (one subject, 600 mg macitentan, 7 days after drug administration) is ≤ 2 times the upper limit of normal. In data set [10] (single dose 0.2 mg macitentan), the “Abdominal pain: number of subjects reporting adverse event” value (“Abdominal pain: number” below) is given as 0, the “Back pain: number of subjects reporting adverse event” value (from here on “Back pain: number”) is 0, the “Flushing: number of subjects reporting adverse event” value (from here on “Flushing: number”) is recorded as 0 and the “Headache: number of subjects reporting adverse event” value (“Headache: number” for short) worked out at 0. Also, in data set [10] (single dose 0.2 mg macitentan), the “Hepatic function abnormal: number of subjects reporting adverse event” value (“Hepatic function abnormal: number” for short) was 0, the “Leukocytosis: number of subjects reporting adverse event” value (from here on “Leukocytosis: number”) is 0, the “Nasopharyngitis: number of subjects reporting adverse event” value (“Nasopharyngitis: number” for short) came out at 0 and the “Nausea: number of subjects reporting adverse event” value (“Nausea: number” below) is recorded as 0. Moreover, in data set [10] (single dose 0.2 mg macitentan), the “Neck pain: number of subjects reporting adverse event” value (from here on “Neck pain: number”) is 0, the “Rhinitis: number of subjects reporting adverse event” value (from here on “Rhinitis: number”) was 0 and the “Vomiting: number of subjects reporting adverse event” value (“Vomiting: number” for short) is given as 0. Also, in [10] (single dose 1 mg macitentan), the “Abdominal pain: number” value worked out at 0, the “Back pain: number” value stood at 0, the “Flushing: number” value was determined as 0 and the “Headache: number” value worked out at 0. In data set [10] (single dose 1 mg macitentan), the “Hepatic function abnormal: number” value was found to be 0, the “Leukocytosis: number” value is on record as 0, the “Nasopharyngitis: number” value is 0 and the “Nausea: number” value is 0. Further, in [10] (single dose 1 mg macitentan), the “Neck pain: number” value is reported as 0, the “Rhinitis: number” value is 0 and the “Vomiting: number” value was found to be 0. Also, in [10] (single dose 5 mg macitentan), the “Abdominal pain: number” value is listed as 0, the “Back pain: number” value stood at 0, the “Flushing: number” value was found to be 0 and the “Headache: number” value is on record as 0. For the same compound, in data set [10] (single dose 5 mg macitentan), the “Hepatic function abnormal: number” value is on record as 0, the “Leukocytosis: number” value is listed as 0, the “Nasopharyngitis: number” value is 0 and the “Nausea: number” value is 0. Also, in data set [10] (single dose 5 mg macitentan), the “Neck pain: number” value came to 0, the “Rhinitis: number” value came to 0 and the “Vomiting: number” value is on record as 0. In addition, in data set [10] (single dose 25 mg macitentan), the “Abdominal pain: number” value was 0, the “Back pain: number” value was determined as 0, the “Flushing: number” value is on record as 0 and the “Headache: number” value was found to be 2. Further, in [10] (single dose 25 mg macitentan), the “Hepatic function abnormal: number” value turned out to be 0, the “Leukocytosis: number” value turned out to be 0, the “Nasopharyngitis: number” value is 1 and the “Nausea: number” value is 0. Besides, in data set [10] (single dose 25 mg macitentan), the “Neck pain: number” value worked out at 0, the “Rhinitis: number” value is given as 0 and the “Vomiting: number” value came to 0. Also, in [10] (single dose 100 mg macitentan), the “Abdominal pain: number” value is 0, the “Back pain: number” value turned out to be 0, the “Flushing: number” value is 0 and the “Headache: number” value turned out to be 1. Also, in data set [10] (single dose 100 mg macitentan), the “Hepatic function abnormal: number” value is on record as 0, the “Leukocytosis: number” value came to 1, the “Nasopharyngitis: number” value was 0 and the “Nausea: number” value came to 0. In data set [10] (single dose 100 mg macitentan), the “Neck pain: number” value stood at 1, the “Rhinitis: number” value is 0 and the “Vomiting: number” value stood at 0. Moreover, in data set [10] (single dose 300 mg macitentan), the “Abdominal pain: number” value was 0, the “Back pain: number” value amounted to 1, the “Flushing: number” value is on record as 0 and the “Headache: number” value is 2. Further, in data set [10] (single dose 300 mg macitentan), the “Hepatic function abnormal: number” value is on record as 0, the “Leukocytosis: number” value was found to be 0, the “Nasopharyngitis: number” value stood at 0 and the “Nausea: number” value was 0. Besides, in data set [10] (single dose 300 mg macitentan), the “Neck pain: number” value was 0, the “Rhinitis: number” value is recorded as 0 and the “Vomiting: number” value was 0. For the same compound, in [10] (single dose 600 mg macitentan), the “Abdominal pain: number” value is reported as 1, the “Back pain: number” value is 0, the “Flushing: number” value turned out to be 1 and the “Headache: number” value is reported as 5. Moreover, in data set [10] (single dose 600 mg macitentan), the “Hepatic function abnormal: number” value is given as 1, the “Leukocytosis: number” value is given as 0, the “Nasopharyngitis: number” value came out at 0 and the “Nausea: number” value is recorded as 2. Besides, in [10] (single dose 600 mg macitentan), the “Neck pain: number” value turned out to be 0, the “Rhinitis: number” value stood at 2 and the “Vomiting: number” value is recorded as 2. For the same compound, the maximum tolerated dose in data set [10] (single dose, healthy male subjects) amounted to 300 mg. Further, the “effects on vital signs, ECG and clinical laboratory variables” value in [10] (single doses 0.2 to 600 mg) was “no clinically significant drug-related effects”. In addition, in data set [6], the “selectivity for ETA receptors over ETB receptors” value is recorded as “about 50 fold”. Also, the “inhibition of human hepatic transporters” value in data set [11] (ref Actelion Pharmaceuticals, data on file) was “did not inhibit”.
Regarding `COc1ccccc1Oc1c(NS(=O)(=O)c2ccc(C(C)(C)C)cc2)nc(-c2ncccn2)nc1OCCO` [bosentan, reference compound], the “effect on plasma bile salts” value in data set [7] (intravenous administration) is “acute increase in plasma bile salts”.
As to `COc1cc(OC)nc(O[C@H](C(=O)O)C(OC)(c2ccccc2)c2ccccc2)n1` [darusentan], the “oedema or fluid retention, patients affected” value in data set [12] is on record as 27%.
`Cc1cc2c(cc1CC(=O)c1sccc1S(=O)(=O)Nc1onc(C)c1Cl)OCO2` [sitaxentan, reference compound]: the “interaction with human hepatic transporters” value in data set [11] is “substrates of and inhibit human hepatic transporters”.

The record behind these values is article PMC3169777 (European Journal of Clinical Pharmacology, 2011).
